{
  "source": "ChEMBL document CHEMBL1144937",
  "about": "“A specific mechanism of nonspecific inhibition” (J Med Chem, 2003)",
  "key": {"[1]": {"target": "Beta-lactamase (Escherichia coli K-12) (UniProt P00811)", "sequence (P00811 whole entry)": "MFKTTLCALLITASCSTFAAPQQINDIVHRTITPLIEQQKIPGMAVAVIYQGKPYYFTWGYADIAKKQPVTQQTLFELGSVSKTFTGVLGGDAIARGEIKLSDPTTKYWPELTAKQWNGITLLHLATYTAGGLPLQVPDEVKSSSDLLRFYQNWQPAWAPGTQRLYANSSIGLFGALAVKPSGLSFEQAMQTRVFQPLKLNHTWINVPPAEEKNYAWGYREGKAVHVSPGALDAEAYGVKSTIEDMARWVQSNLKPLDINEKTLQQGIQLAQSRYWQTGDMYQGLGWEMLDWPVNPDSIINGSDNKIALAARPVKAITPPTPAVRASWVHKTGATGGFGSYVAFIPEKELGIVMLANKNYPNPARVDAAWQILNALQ", "conditions": "30 uM"}, "[2]": {"target": "Beta-lactamase (Escherichia coli K-12) (UniProt P00811)", "assay": "Percentage inhibition against beta-Lactamase in the absence of detergent Triton X-100 was determined at a concentration of 0.6 uM", "summary_of_the_method": "(§1)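 AmpC β-lactamase (expressed and purified from E. coli) assayed in 50 mM KPi, pH 7.0, at room temperature. Enzyme and inhibitor were preincubated for 5 min before the nitrocefin substrate (200 μM) was added, and hydrolysis was followed kinetically. For the detergent lines, Triton X-100, made fresh daily as a 1% (v/v) stock in 50 mM KPi, was used at a final 0.01%.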"}, "[3]": {"target": "Beta-lactamase (Escherichia coli K-12) (UniProt P00811)", "assay": "Percentage inhibition against beta-Lactamase in the presence of detergent 0.01% Triton X-100 was determined at a concentration of 0.6 uM", "summary_of_the_method": "as §1"}, "Beta-lactamase [4]": {"target": "T1, Beta-lactamase (Escherichia coli K-12, UniProt P00811)", "T1 sequence (P00811 whole entry)": "as above", "assay": "Inhibitory activity against Beta-lactamase from DMSO stock was determined"}, "Beta-lactamase [5]": {"target": "T1, Beta-lactamase", "assay": "Inhibitory activity against Amp C beta-Lactamase"}, "[6]": {"target": "Beta-lactamase (Escherichia coli K-12) (UniProt P00811)", "assay": "Percentage inhibition against beta-Lactamase in the absence of detergent Triton X-100 was determined at a concentration of 5 uM", "summary_of_the_method": "(§2)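 AmpC β-lactamase (E. coli-expressed, purified) assayed in 50 mM KPi, pH 7.0, at room temperature. Enzyme and inhibitor preincubated 5 min before substrate addition. Inhibitors were typically diluted from 10 mM DMSO stocks into KPi. Where present, Triton X-100 was at 0.01% final, from a 1% (v/v) stock in 50 mM KPi freshly prepared daily.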"}, "[7]": {"target": "Beta-lactamase (Escherichia coli K-12) (UniProt P00811)", "assay": "Percentage inhibition against beta-Lactamase in the presence of detergent 0.01% Triton X-100 was determined at a concentration of 5 uM", "summary_of_the_method": "as §2"}, "[8]": {"target": "Beta-lactamase (Escherichia coli K-12) (UniProt P00811)", "assay": "Percentage inhibition against beta-Lactamase in the absence of detergent Triton X-100 was determined at a concentration of 20 uM", "summary_of_the_method": "as §1"}, "[9]": {"target": "Beta-lactamase (Escherichia coli K-12) (UniProt P00811)", "assay": "Percentage inhibition against beta-Lactamase in the presence of detergent 0.01% Triton X-100 was determined at a concentration of 20 uM", "summary_of_the_method": "as §1"}, "[10]": {"target": "Beta-lactamase (Escherichia coli K-12) (UniProt P00811)", "assay": "Percentage inhibition against beta-Lactamase in the absence of detergent Triton X-100 was determined at a concentration of 25 uM", "summary_of_the_method": "as §2"}, "[11]": {"target": "Beta-lactamase (Escherichia coli K-12) (UniProt P00811)", "assay": "Percentage inhibition against beta-Lactamase in the presence of detergent 0.01% Triton X-100 was determined at a concentration of 25 uM", "summary_of_the_method": "as §2"}, "[12]": {"target": "Beta-lactamase (Escherichia coli K-12) (UniProt P00811)", "assay": "Percentage inhibition of Beta-lactamase at KPi (Potassium Phosphate) stock concentration of 5.9 uM", "summary_of_the_method": "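Compound dissolved directly in 50 mM KPi with no DMSO, stock level set by UV–vis spectra correlated with DMSO-diluted solutions. Tested against AmpC β-lactamase in 50 mM KPi, pH 7.0, room temperature, with 5 min enzyme–inhibitor preincubation. Value reported as percent inhibition.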"}},
  "data": [
    {"smiles": "O=S(=O)(O)c1cc(O)c(/N=N/c2ccc3ccccc3c2O)c2ccccc12", "values": [
      {"measurement": "inhibition", "setting": "[1]", "value": 68, "unit": "%"}
    ]},
    {"smiles": "OB(O)c1cc2ccccc2s1", "values": [
      {"measurement": "inhibition", "setting": "[2]", "value": 87, "unit": "%"},
      {"measurement": "inhibition", "setting": "[3]", "value": 86, "unit": "%"}
    ]},
    {"smiles": "COC(=O)C1=C(C)NC(C)=C(C(=O)OCCN(C)Cc2ccccc2)C1c1cccc([N+](=O)[O-])c1", "note": "(configuration not stated) [NICARDIPINE]", "values": [
      {"measurement": "IC50", "setting": "Beta-lactamase [4]", "value": 20, "unit": "µM"},
      {"measurement": "IC50", "setting": "Beta-lactamase [5]", "value": 20, "unit": "µM"}
    ]},
    {"smiles": "CC(=O)c1c(O)c(C)c(O)c(Cc2c(O)c3c(c(C(=O)/C=C/c4ccccc4)c2O)OC(C)(C)C=C3)c1O", "note": "[ROTTLERIN]", "values": [
      {"measurement": "inhibition", "setting": "[6]", "value": 90, "unit": "%"},
      {"measurement": "inhibition", "setting": "[7]", "value": 5, "unit": "%"},
      {"measurement": "IC50", "setting": "Beta-lactamase [5]", "value": 1.2, "unit": "µM"}
    ]},
    {"smiles": "Oc1ccc(/N=N/c2ccc(Br)cc2)cc1", "values": [
      {"measurement": "inhibition", "setting": "[8]", "value": 91, "unit": "%"},
      {"measurement": "inhibition", "setting": "[9]", "value": 10, "unit": "%"}
    ]},
    {"smiles": "O=C1NCc2c1c1c3ccccc3[nH]c1c1[nH]c3ccccc3c21", "note": "[STAUROSPORINONE]", "values": [
      {"measurement": "inhibition", "setting": "[8]", "value": 80, "unit": "%"},
      {"measurement": "inhibition", "setting": "[9]", "value": 17, "unit": "%"},
      {"measurement": "IC50", "setting": "Beta-lactamase [5]", "value": 8, "unit": "µM"}
    ]},
    {"smiles": "Clc1ccc(CSC(Cn2ccnc2)c2ccc(Cl)cc2Cl)cc1", "note": "(configuration not stated) [SULCONAZOLE]", "values": [
      {"measurement": "IC50", "setting": "Beta-lactamase [5]", "value": 14, "unit": "µM"}
    ]},
    {"smiles": "O=c1c(O)c(-c2ccc(O)c(O)c2)oc2cc(O)cc(O)c12", "values": [
      {"measurement": "inhibition", "setting": "[10]", "value": 68, "unit": "%"},
      {"measurement": "inhibition", "setting": "[11]", "value": 25, "unit": "%"},
      {"measurement": "inhibition", "setting": "[12]", "value": 43, "unit": "%"}
    ]}
  ]
}
